Screens as filed in PubChem.
Rad51 HR inh = Rad51 (human) homologous recombination inhibition | AID 1385 | actives 0.085% (n = 200,000) | inhibition, % at 10 µM | hRad51 DNA strand exchange, fluorescence dequenching;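 active = inhibition above 40% at the single screening dose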
Target sequence (Q06609 whole entry, looked up): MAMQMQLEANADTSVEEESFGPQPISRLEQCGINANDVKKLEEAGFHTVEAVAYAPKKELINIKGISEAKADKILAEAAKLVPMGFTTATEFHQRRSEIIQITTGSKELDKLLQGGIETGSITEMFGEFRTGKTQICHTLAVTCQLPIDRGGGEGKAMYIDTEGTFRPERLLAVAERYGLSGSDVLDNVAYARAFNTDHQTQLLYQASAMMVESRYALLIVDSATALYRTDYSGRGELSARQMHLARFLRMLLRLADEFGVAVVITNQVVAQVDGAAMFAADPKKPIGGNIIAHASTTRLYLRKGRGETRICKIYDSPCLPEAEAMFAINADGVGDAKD
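System: hRad51 filaments on single-stranded DNA; reagent: Fluorescein- and BHQ1-tagged 47-mer duplex; compound dosing: one concentration, 10 µM final; timing: filaments 15 min 37 °C, then compound 30 min; measured by: fluorescein emission 520 nm, excitation 485 nm; benchmarks: per-plate controls and blanks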
Arbovirus inh = arbovirus infection inhibition; actives 0.37% (n = 200,000); AID 1251; arbovirus infection cell-based antiviral screen; inhibition, % at 10 µM; in the data active = inhibition above about 30%
PKD1 inh = PKD1 (human) kinase inhibition; inhibition, % (no concentration beside the values); AID 797; actives 0.056% (n = 200,000); PKD1 kinase fluorescence polarization assay
Wee1 degr inh = blocks degradation of human Wee1 kinase; P30291; HeLa Luc-Wee1K328M stability, luciferase luminescence; 100% = proteasome inhibitor MG132 effect; reporter increase, % at 5 µM; actives 1.2% (n = 220,000); AID 1321;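 active = activation above the mean of all tested compounds plus 3 SD, set per screening run, cut at about 8.8% in these data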;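 also: cells exposed to compound for 20 h before luminescence read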
CHOP inh = blocks CHOP induction under ER stress; actives 3.8% (n = 220,000); CHO-K1 CHOP-promoter luciferase, tunicamycin-induced, 15-18 h; inhibition, % at 10 µM;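 active = compounds that reduced the stress-induced luciferase reporter signal by more than about 70% of percent inhibition, limit read from the data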
L major viab = inhibitors of Leishmania major promastigote growth | AID 1063 | inhibition, % at 10 µM | actives 9% (n = 200,000) | Leishmania major promastigotes, resazurin fluorescence viability;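 also: promastigotes grown with compound for 44 hours at 28 °C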
Of the large screens only hits and unclear results are named; the others gave an inactive call. An excerpt weighted towards active compounds, which were near 12% of everything screened. Rule as the data show it, unless noted: active = inhibition above about 50%; inactive = the rest.

Cc1nc(C(F)(F)F)nc(Nc2ccc(Br)cc2)c1C#N	CHOP inh 82
COc1ccccc1N1CCN(Cc2cc(Br)c(O)c3ncccc23)CC1	L major viab 100 (no result: CHOP inh)
O=c1c(-c2ccc(Br)cc2)coc2c(CN3CCOCC3)c(O)ccc12	L major viab 99.5
CC1CCN(CCOCCOc2ccccc2-c2ccccc2)CC1	L major viab 82.7
Cc1cc(C)cc(NC(=S)NCC2CCCO2)c1 (stereo unspecified)	none
COCCNc1oc(-c2cccs2)nc1S(=O)(=O)c1ccc(C)cc1	none
COc1ccccc1C(=O)OCCNC(=O)Cn1cnc2c1c(=O)n(C)c(=O)n2C	none
Cc1nc2c(-c3ccc(F)cc3)c(C)nn2c(C)c1CCC(=O)Nc1ccccc1F	none (no result: Arbovirus inh, PKD1 inh, L major viab)
COC(=O)CCCCCCCCCC[N+]1(C)CCCCC1	none (no result: Rad51 HR inh)
O=C1NC(c2cccc([N+](=O)[O-])c2)Oc2ccccc21 (stereo unspecified)	none
O=C(NC(=S)NC1CCCC1)c1ccccc1Br	CHOP inh 82.5
COc1cccc(N=C2CC(C)(C)CC(=O)/C2=C(/O)c2ccccc2)c1	none (no result: Rad51 HR inh)
CC1=C(C(=O)Nc2ccccc2)C(c2ccncc2)C(C#N)=C(SCC(=O)NC2CC2)N1 (stereo unspecified)	L major viab 73.3
Cc1ccc(S(=O)(=O)N2CCN(CC(=O)NC3CCCc4ccccc43)CC2)c(C)c1 (stereo unspecified)	none
Cc1cccc(NC(=O)c2nc[nH]c2C(=O)Nc2ccccc2[N+](=O)[O-])c1	L major viab 57
OC(COc1ccc2ccccc2c1Br)Cn1cnc(-c2ccccc2)c1 (stereo unspecified)	CHOP inh 76
Cc1ccc(CNC(=O)NC23CC4CC(CC(C4)C2)C3)cc1	none (no result: Rad51 HR inh)
Fc1ccc(CNCc2ccccc2Cl)cc1	none
COc1ccc(CN2CCC(CO)(Cc3cccc(C(F)(F)F)c3)CC2)cc1Cn1cccn1	L major viab 81
NC1CCN(c2c(F)cc3c(=O)c(C(=O)O)cn(C4CC4)c3c2Cl)C1 (stereo unspecified)	none (no result: Arbovirus inh, PKD1 inh, L major viab)
COc1cc(CNCCc2ccccc2)cc(Cl)c1OCc1ccccc1	L major viab 91
COc1ccc(NC(C#N)c2ccc(OC)cc2)cc1 (stereo unspecified)	L major viab 91
NC(=O)/C(=N\OC(=O)c1ccco1)c1nc(-c2ccc(Br)cc2)cs1	Arbovirus inh 44 (no result: Rad51 HR inh)
COc1ccc(-n2nnc3c(SCC(=O)NCC4CCCO4)ncnc32)cc1 (stereo unspecified)	L major viab 75 (no result: Rad51 HR inh)
CC(C)C[C@H](NC(=O)c1nc[nH]c1C(=O)NCC(=O)OC(C)(C)C)C(=O)OC(C)(C)C	CHOP inh 84 (no result: Arbovirus inh, PKD1 inh, Wee1 degr inh, L major viab)
Cc1cc(NC(=O)Cc2ccccc2)ccc1NC(=O)c1cccs1	none
CC(C)Cc1nc2oc3c(NCCCN4CCOCC4)ncnc3c2c2c1CCC2	L major viab 58
CCOC(=O)c1ccc(N2C(=O)C(O)=C(C(C)=O)C2c2ccccc2)cc1 (stereo unspecified)	none
COC(=O)c1c(-c2cc(OC)c(OC)c(OC)c2)c2ccnc(OCc3ncccn3)c2c(=O)n1Cc1ccnc(C)c1	none (no result: Rad51 HR inh, Arbovirus inh, PKD1 inh, Wee1 degr inh, L major viab)
CCOCCCNCc1ccc(OCC(=O)N2CCOCC2)c(OC)c1	none
CC1CN(C(=O)/C=C/c2ccccc2[N+](=O)[O-])CC(C)O1 (stereo unspecified)	none
CC(C(=O)N(C1CC1)C1(C(=O)Nc2ccccc2)CCCC1)N1C(=O)c2ccccc2C1=O (stereo unspecified)	CHOP inh 74
COc1cc(CNCCc2ccccc2F)ccc1OCc1ccc(Cl)nc1	L major viab 100
CN(C)c1ccc(/C=C(\C#N)c2ccccc2)cc1	Wee1 degr inh 16 (no result: Rad51 HR inh, Arbovirus inh, PKD1 inh, L major viab)
COc1ccc(/C=N/NC(=O)c2cc(C34CC5CC(CC(C5)C3)C4)[nH]n2)cc1OC	none
Cc1[nH][nH]c(=O)c1C(c1c(C)[nH][nH]c1=O)c1cn(Cc2ccc(Cl)c(Cl)c2)c2ccccc12	L major viab 99
CCOC(=O)N1CCC(N2Cc3cccc(C(=O)NCc4ccc(OC)cc4)c3C2=O)CC1	L major viab 70 (no result: Rad51 HR inh)
CN1CCC(=C2c3ccccc3C=Cc3ccccc32)CC1	Wee1 degr inh 9.7
Cn1c(SCC(=O)Nc2cccnc2)nnc1-c1ccccc1F	none
COC(=O)COc1cc(OCC(=O)OC)c2c(C)c(Cl)c(=O)oc2c1	L major viab 51
Cn1nc(-c2ccc(NCCO)c([N+](=O)[O-])c2)c2ccccc2c1=O	none
CCCC(C(=O)NC1CCCCC1)N(Cc1ccco1)C(=O)CNS(=O)(=O)c1ccccc1 (stereo unspecified)	L major viab 63
Cc1cc2c(ncn2Cc2ccccc2)c(N)c1C	none
